What was measured:
[1] = molecular target: Nitric oxide synthase 1 (Rattus norvegicus) (UniProt P29476); experiment: Inhibition of rat recombinant nNOS expressed in Saccharomyces cerevisiae assessed as conversion of [gamma-14C]L-arginine to [14C]L-citrulline at 100 uM by radioactive assay relative to control; parameters: scale not given: the % may be the effect or the level left
Method in brief: (§1)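 Purified enzymes: rat nNOS from S. cerevisiae, murine iNOS and bovine eNOS from E. coli. Reaction 5 min at 37 °C in 50 mM Hepes pH 7.4 with DTT, 1 mM NADPH, H4B, FAD, FMN, [14C]L-arginine (2.5 µM L-arginine) and 100 µM compound in 1% DMSO. nNOS/eNOS also got 1 mM CaCl2 and CaM, which iNOS lacked. [14C]citrulline isolated on Dowex and counted by scintillation; % of DMSO control, n=3.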

[2] = molecular target: T1, Nitric oxide synthase 3 (Bos taurus) (UniProt P29473); experiment: Inhibition of bovine recombinant eNOS expressed in Escherichia coli assessed as conversion of [gamma-14C]L-arginine to [14C]L-citrulline at 100 uM by radioactive assay relative to control; parameters: scale not given: the % may be the effect or the level left; method in brief: as §1
T1 sequence (whole entry): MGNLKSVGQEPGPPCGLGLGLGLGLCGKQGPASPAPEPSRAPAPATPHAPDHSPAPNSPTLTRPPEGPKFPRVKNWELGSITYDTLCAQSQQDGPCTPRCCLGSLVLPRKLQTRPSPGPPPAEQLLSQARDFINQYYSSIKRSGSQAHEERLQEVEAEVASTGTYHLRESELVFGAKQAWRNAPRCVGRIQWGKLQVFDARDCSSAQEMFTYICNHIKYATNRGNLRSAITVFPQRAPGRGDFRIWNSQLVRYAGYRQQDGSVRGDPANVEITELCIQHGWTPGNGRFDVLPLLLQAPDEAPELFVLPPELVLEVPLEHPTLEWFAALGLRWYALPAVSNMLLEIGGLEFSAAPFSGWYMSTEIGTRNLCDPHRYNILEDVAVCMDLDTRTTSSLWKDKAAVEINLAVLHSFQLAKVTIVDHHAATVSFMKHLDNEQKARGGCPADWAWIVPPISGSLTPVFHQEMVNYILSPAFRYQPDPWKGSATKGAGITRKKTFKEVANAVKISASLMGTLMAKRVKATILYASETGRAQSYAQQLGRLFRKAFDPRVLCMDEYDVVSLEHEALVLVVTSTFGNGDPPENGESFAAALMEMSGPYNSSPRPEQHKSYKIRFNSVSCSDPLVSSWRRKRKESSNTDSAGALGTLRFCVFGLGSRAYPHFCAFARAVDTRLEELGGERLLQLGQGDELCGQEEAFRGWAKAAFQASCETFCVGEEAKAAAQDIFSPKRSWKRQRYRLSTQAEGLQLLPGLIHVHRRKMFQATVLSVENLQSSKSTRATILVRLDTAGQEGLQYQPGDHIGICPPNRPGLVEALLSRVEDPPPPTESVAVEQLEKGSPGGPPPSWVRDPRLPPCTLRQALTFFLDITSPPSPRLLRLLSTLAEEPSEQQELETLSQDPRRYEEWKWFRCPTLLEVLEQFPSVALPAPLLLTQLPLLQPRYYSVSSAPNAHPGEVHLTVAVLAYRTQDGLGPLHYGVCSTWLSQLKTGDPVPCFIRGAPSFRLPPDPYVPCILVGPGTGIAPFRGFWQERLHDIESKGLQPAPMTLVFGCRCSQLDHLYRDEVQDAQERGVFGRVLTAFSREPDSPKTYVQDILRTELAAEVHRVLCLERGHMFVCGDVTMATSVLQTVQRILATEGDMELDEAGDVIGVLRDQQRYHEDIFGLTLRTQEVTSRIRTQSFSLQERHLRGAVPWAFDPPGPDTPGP

[3] = molecular target: T2, Nitric oxide synthase, inducible (Mus musculus) (UniProt P29477); experiment: Inhibition of iNOS in LPS and IFN-gamma-stimulated mouse RAW264.7 cells assessed as inhibition of nitrite accumulation at 100 uM after 15 hrs by Griess assay; format: cell-based
T2 sequence (whole entry): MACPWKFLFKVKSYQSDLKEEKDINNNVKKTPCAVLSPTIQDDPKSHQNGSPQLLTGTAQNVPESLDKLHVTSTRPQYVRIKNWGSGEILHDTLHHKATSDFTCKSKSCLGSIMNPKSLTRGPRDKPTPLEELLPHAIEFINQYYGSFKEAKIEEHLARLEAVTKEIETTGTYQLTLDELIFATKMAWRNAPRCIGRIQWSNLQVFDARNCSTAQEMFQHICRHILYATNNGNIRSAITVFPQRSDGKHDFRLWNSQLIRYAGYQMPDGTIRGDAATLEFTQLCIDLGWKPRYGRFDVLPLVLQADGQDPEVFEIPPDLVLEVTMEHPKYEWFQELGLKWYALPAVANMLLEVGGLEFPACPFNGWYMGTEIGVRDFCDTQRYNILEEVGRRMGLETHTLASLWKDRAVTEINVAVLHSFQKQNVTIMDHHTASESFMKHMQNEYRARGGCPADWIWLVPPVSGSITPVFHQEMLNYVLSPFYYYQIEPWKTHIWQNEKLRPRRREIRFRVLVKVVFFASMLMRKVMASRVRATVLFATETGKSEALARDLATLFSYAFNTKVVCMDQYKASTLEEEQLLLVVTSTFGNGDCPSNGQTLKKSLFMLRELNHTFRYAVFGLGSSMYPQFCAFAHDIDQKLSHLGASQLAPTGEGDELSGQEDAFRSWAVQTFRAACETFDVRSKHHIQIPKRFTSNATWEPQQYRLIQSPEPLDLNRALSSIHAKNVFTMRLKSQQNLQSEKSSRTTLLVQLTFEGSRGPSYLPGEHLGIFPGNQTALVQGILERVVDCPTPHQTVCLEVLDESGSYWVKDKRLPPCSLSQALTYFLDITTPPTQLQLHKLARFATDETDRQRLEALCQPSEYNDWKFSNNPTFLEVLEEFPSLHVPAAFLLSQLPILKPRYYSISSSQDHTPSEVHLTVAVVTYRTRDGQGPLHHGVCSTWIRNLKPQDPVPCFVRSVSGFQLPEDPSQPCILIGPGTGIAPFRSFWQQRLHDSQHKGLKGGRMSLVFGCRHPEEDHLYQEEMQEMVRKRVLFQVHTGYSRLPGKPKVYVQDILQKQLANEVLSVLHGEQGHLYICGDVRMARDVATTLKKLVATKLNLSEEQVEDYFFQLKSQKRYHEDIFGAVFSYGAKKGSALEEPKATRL
Method in brief: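 RAW 264.7 macrophages seeded at 100,000 cells/well in RPMI 1640 with 5% FCS and grown 24 h. Stimulated with 40 U/ml γ-IFN and 50 ng/ml LPS, with compound at 100 µM in 1% DMSO, for 15 h at 37 °C. Supernatant nitrite measured with Griess reagent at 550 nm against an NaNO2 calibration; 6–8 determinations.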

Chain of Nitric oxide synthase 1 (Rattus norvegicus) (P29476 whole entry): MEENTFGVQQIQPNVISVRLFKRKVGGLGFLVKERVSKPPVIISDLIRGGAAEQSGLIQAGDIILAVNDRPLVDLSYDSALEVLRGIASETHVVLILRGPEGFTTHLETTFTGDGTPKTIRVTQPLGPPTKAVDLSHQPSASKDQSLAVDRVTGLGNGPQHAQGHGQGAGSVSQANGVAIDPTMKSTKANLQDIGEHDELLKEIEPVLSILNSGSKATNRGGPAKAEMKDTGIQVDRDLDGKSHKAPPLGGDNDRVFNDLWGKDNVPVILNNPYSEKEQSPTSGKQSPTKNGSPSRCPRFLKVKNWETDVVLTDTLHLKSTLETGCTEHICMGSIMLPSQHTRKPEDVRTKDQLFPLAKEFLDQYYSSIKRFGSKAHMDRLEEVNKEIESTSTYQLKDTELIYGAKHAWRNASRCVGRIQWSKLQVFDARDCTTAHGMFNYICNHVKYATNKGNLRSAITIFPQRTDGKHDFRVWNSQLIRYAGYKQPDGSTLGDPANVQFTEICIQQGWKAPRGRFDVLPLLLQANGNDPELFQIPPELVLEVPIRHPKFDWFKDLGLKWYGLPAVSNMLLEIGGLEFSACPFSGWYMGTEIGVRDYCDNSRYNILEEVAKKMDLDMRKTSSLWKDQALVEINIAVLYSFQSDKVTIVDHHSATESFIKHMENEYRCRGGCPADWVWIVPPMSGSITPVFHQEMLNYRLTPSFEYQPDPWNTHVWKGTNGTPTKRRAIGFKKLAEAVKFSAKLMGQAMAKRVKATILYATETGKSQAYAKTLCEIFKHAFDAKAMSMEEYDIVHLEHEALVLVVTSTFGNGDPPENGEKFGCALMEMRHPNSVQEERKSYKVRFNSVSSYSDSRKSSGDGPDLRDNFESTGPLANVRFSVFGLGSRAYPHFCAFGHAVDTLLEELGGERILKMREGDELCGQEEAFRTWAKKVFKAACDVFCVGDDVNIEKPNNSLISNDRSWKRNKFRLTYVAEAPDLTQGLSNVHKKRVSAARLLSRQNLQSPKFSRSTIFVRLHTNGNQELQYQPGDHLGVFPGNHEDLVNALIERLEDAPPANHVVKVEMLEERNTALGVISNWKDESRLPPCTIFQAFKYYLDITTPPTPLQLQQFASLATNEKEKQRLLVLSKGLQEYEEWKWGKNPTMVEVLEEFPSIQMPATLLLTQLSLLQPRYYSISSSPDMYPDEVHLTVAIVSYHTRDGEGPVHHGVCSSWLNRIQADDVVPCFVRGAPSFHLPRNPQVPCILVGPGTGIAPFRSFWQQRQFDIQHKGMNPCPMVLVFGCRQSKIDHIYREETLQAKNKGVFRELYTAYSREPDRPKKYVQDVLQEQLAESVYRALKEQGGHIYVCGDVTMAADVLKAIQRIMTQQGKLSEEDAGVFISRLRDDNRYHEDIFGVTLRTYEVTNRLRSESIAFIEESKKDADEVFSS

Row | Compound | Activity [1] | Activity [2] | inhibition [3]
1 | CC1=CC2=NCC(C(=O)c3ccc(-c4ccc(Br)cc4)cc3)CN2C(C)=C1 (stereo not drawn) | 58% | 32% | –
2 | COc1ccc(-c2ccc(C(=O)C3CN=C4C=C(C)C=CN4C3)cc2)cc1.Cl (stereo not drawn) | 29% | 15% | 96%
3 | COc1ccc(C(=O)C2CN=C3C=CC=C(C)N3C2)cc1OC.[O-][Cl+3]([O-])([O-])O (stereo not drawn) | 100% | 81% | 70%
4 | N=C(NCCC[C@H](N)C(=O)O)N[N+](=O)[O-] | 2% | 5% | –
5 | CC1=CC2=NCC(C(=O)c3ccc(-c4ccc(Br)cc4)cc3)CN2C=C1.[O-][Cl+3]([O-])([O-])O (stereo not drawn) | 10% | 65% | 98%
6 | CC1=CC2=NCC(C(=O)c3ccc4cc(C)ccc4c3)CN2C(C)=C1.[O-][Cl+3]([O-])([O-])O (stereo not drawn) | 55% | 17% | 89%
7 | COc1ccc(C(=O)C2CN=C3C=C(C)C=CN3C2)cc1F.[O-][Cl+3]([O-])([O-])O (stereo not drawn) | 69% | 59% | 64%
8 | CC1=CC2=NCC(C(=O)c3ccc(-c4ccc(C#N)cc4)cc3)CN2C=C1.Cl (stereo not drawn) | 43% | 18% | 82%
9 | CC1=CC2=NCC(C(=O)c3ccc(OCc4ccc(Br)cc4)cc3)CN2C=C1.Cl (stereo not drawn) | 62% | 77% | 96%
10 | CC1=CC=CC2=NCC(C(=O)c3ccc(C)cc3)CN12.[O-][Cl+3]([O-])([O-])O (stereo not drawn) | 76% | 84% | 72%
11 | O=C(c1ccc(Cl)c(Cl)c1)C1CN=C2C=CC=CN2C1.[O-][Cl+3]([O-])([O-])O (stereo not drawn) | 87% | 83% | 59%
12 | CC1=CC2=NCC(C(=O)c3ccc4cc(C)ccc4c3)CN2C=C1.[O-][Cl+3]([O-])([O-])O (stereo not drawn) | 69% | 48% | 86%
13 | CC1=CC2=NCC(C(=O)c3ccc(OCc4ccc(C#N)cc4)cc3)CN2C=C1.[O-][Cl+3]([O-])([O-])O (stereo not drawn) | 60% | 44% | 93%
14 | CC1=CC=CC2=NCC(C(=O)c3ccc(F)cc3)CN12.[O-][Cl+3]([O-])([O-])O (stereo not drawn) | 83% | 71% | 44%
15 | CC1=CC2=NCC(C(=O)c3ccc(OCc4ccc(Cl)cc4)cc3)CN2C=C1.[O-][Cl+3]([O-])([O-])O (stereo not drawn) | 49% | 2% | 92%
